Measured values collected from several papers.
Compare with care: the assays were run in different laboratories.
Target: Mitogen-activated protein kinase kinase kinase 11 (MAP3K11, Homo sapiens, UniProt Q16584)

| SMILES | observed | method | concentration | remaining binding [%] |
| --- | --- | --- | --- | --- |
| O=C(NCCCN1CCOCC1)c1ccc(Nc2nccc(-c3cc4ccccc4s3)n2)cc1 | binding | competition with immobilised ligand | 1 µM | 39 |
| O=C(NCC1CCOCC1)c1n[nH]cc1NC(=O)c1c(F)cccc1F | binding | competition with immobilised ligand | 1 µM | 100 |
| Cn1cc(Cl)c2c(Oc3c(F)cc(Nc4cc(Cl)nc(N)n4)cc3F)ccnc21 | cell-free assay | competition with immobilised ligand | 0.1 µM | 100 |
| CN(C)c1nccc(-c2cnc3ncccn23)n1 | binding |  | 1 µM | 88 |
| CCN1CCN(Cc2ccc(C(=O)Nc3ccc(C)c(Oc4ccc5c(c4)CC(=O)N5)c3)cc2C(F)(F)F)CC1 | binding | competition with immobilised ligand | 1 µM | 100 |
| COc1ccnn2ncc(-c3ccnc(N(C)C)n3)c12 | binding |  | 1 µM | 100 |
| FC(F)(F)c1ccc2c(c1)nc(-c1cccnc1)n2C1CC1 | cell-free assay | competition with immobilised ligand | 1 µM | 100 |
| COc1cnc(Nc2cccc(S(N)(=O)=O)c2)nc1N1CCN(c2ccccc2)C(=O)C1 | binding | competition with immobilised ligand | 1 µM | 100 |
| O=C(Nc1ccc(Oc2ccc(F)cc2)cc1)N1CCc2ncccc2[C@H]1c1ccc(F)cc1 | cell-free assay | competition with immobilised ligand | 1 µM | 78 |
| CNC(=O)[C@@H]1CC[C@@H](n2c(-c3ccc4cnccc4c3)nc3ccc(C(=O)NCc4cccc(C(N)=O)c4)cc32)C1 | binding | competition with immobilised ligand | 1 µM | 100 |
| FC(F)(F)Oc1cccc(-c2cnc3ccc(-c4ccncc4)nn23)c1 | cell-free assay | competition with immobilised ligand | 5 µM | 95 |
| CCCOc1ccc([C@H]2[C@H](C(=O)O)[C@@H](c3ccc4c(c3)OCO4)CN2CC(=O)Nc2c(CC)cccc2CC)cc1 | cell-free assay | competition with immobilised ligand | 1 µM | 100 |
| Cc1cnn2ncc(-c3ccnc(N(C)C)n3)c2c1 | binding |  | 1 µM | 100 |
| O=C(NCc1ncc(C(F)(F)F)cc1Cl)c1ccc2c(c1)C1(CCS(=O)(=O)CC1)[C@H](C1CC1)N2S(=O)(=O)c1ccc(F)cc1 | cell-free assay | competition with immobilised ligand | 1 µM | 100 |
| CN(C)c1ncc(F)c(-c2cnn3ncccc23)n1 | binding |  | 1 µM | 88 |
| O=C(c1ccc(Nc2nccc(-c3cc4ccccc4s3)n2)cc1)N1CCC(N2CCCC2)CC1 | binding | competition with immobilised ligand | 1 µM | 57 |
| c1cnn2ncc(-c3ccnc(N4CCC45COC5)n3)c2c1 | binding |  | 1 µM | 100 |
| O=C(c1ccc(Nc2ncc(Cl)c(-c3ccc(Cl)s3)n2)cc1)N1CCC(N2CCCC2)CC1 | binding | competition with immobilised ligand | 1 µM | 13 |
| C[C@@H]1CN(c2cc(-c3nn(C)c4ccc(OC5(C)CC5)cc34)ncn2)C[C@H](C)O1 | cell-free assay | competition with immobilised ligand | 1 µM | 100 |
| N[C@@H]1CCN(c2nccc(-c3cnn4ncccc34)n2)C1 | binding |  | 1 µM | 99 |
